# According to ChEMBL document CHEMBL2086271, “Bicyclic Cyclohexenones as Inhibitors of NF-κB Signaling” (ACS Med Chem Lett, 2012):
# Activity calls are given as the source filed them. No cut-off for these calls is given here.
# Columns and labels:
# [1] = Solubility of the compound in DMEM media; type: physicochemical
# [2] = system: A549; assay: Inhibition of TNFalpha-induced NFkappaB in human A549 cells assessed as residual enzyme activity at 100 uM incubated for 30 mins prior to TNFalpha-induction measured after 7 hrs by luciferase reporter gene assay relative to control; type: cell-based
# Outline: (§1)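 A549 human lung cells stably carry a luciferase reporter driven by six tandem consensus NF-κB sites. Signaling was induced with TNF-α, and compound was added at 100, 50 or 10 μM. Luciferase activity is expressed relative to the induced, DMSO-treated control, set at 100%. Mean ± SD reported.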
# [3] = system: A549; assay: Inhibition of TNFalpha-induced NFkappaB in human A549 cells assessed as residual enzyme activity at 50 uM incubated for 30 mins prior to TNFalpha-induction measured after 7 hrs by luciferase reporter gene assay relative to control; type: cell-based; outline: as §1
# [4] = system: A549; assay: Inhibition of TNFalpha-induced NFkappaB in human A549 cells assessed as residual enzyme activity at 10 uM incubated for 30 mins prior to TNFalpha-induction measured after 7 hrs by luciferase reporter gene assay relative to control; type: cell-based; outline: as §1
# [5] = system: A549; assay: Cytotoxicity against human TNFalpha-induced A549 cells assessed as decrease in cell viability at 50 uM incubated for 30 mins prior to TNFalpha-induction measured after 7 hrs by alamar blue staining relative to control; type: cell-based; details: a549, 7 h
# [6] = system: CCRF-CEM; assay: Cytotoxicity against human CCRF-CEM cells after 48 hrs by alamar blue assay; type: functional, cell-based
# Outline: (§2)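 Viability read by Alamar Blue staining after 48 h exposure to a range of concentrations. Vero (African green monkey kidney epithelial), RWPE-1, DU-145 and CCRF-CEM human cells were used. IC50 is reported as mean ± SD.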
# [7] = system: DU-145; assay: Cytotoxicity against human DU145 cells after 48 hrs by alamar blue assay; type: functional, cell-based; outline: as §2
# [8] = system: DU-145; assay: Ratio of cryptocaryone IC50 to compound IC50 for human DU145 cells; type: functional
# [9] = system: Vero; assay: Cytotoxicity against african green monkey Vero cells after 48 hrs by alamar blue assay; type: cell-based; details: Chlorocebus sabaeus; outline: as §2
# [10] = Cytotoxicity against human RWPE1 cells after 48 hrs by alamar blue assay; type: cell-based; details: RWPE-1, 48 h; outline: as §2
# [11] = Selectivity index, ratio of IC50 for human RWPE1 cells to IC50 for human DU145 cells; type: functional
# [12] = system: DU-145; assay: Inhibition of IkappaB in human DU145 cells assessed as inhibition of TNFalpha-induced NFkappaB p65 nuclear translocation at 100 uM incubated for 14 hrs prior to TNFalpha-induction measured after 2 hrs by Western blot analysis; type: cell-based
# [13] = system: CCRF-CEM; assay: Inhibition of IkappaB in human CCRF-CEM cells assessed as inhibition of PMA-induced NFkappaB p65 nuclear translocation at 100 uM incubated for 12 hrs prior to TNFalpha-induction measured after 4 hrs by Western blot analysis; type: cell-based
# [14] = system: DU-145; assay: Partial inhibition of IkappaB in human DU145 cells assessed as inhibition of TNFalpha-induced NFkappaB p65 nuclear translocation at 25 uM incubated for 14 hrs prior to TNFalpha-induction measured after 2 hrs by Western blot analysis; type: cell-based
# [15] = system: CCRF-CEM; assay: Partial inhibition of IkappaB in human CCRF-CEM cells assessed as inhibition of PMA-induced NFkappaB p65 nuclear translocation at 25 uM incubated for 12 hrs prior to TNFalpha-induction measured after 4 hrs by Western blot analysis; type: cell-based
# [16] = system: DU-145; assay: Inhibition of NFkappaB in human DU145 cells assessed as inhibition of TNFalpha-induced IL8 mRNA production at 33 uM by RT-PCR analysis; type: cell-based
# Outline: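 DU-145 cells were dosed with compound (100 or 33 μM) or DMSO vehicle, then induced with TNF-α. IL-8 mRNA was analysed by semiquantitative RT-PCR, with GAPDH as reference. Noninduced and induced cells served as controls.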
# [17] = system: DU-145; assay: Inhibition of NFkappaB in human DU145 cells assessed as inhibition of TNFalpha-induced IL8 protein production at 33 uM by ELISA; type: cell-based
# Outline: (§3)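 DU-145 cells were dosed with compound (100 or 33 μM) or DMSO vehicle, then NF-κB was induced with TNF-α. Secreted IL-8 in the culture medium was quantified by ELISA, with noninduced and induced controls. Mean ± SEM reported.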
# [18] = system: DU-145; assay: Inhibition of NFkappaB in human DU145 cells assessed as TNFalpha-induced IL8 protein level at 100 uM by ELISA; type: cell-based; outline: as §3
smiles,measurement,setting,value
CO[C@@]12C=C(Br)C(=O)C[C@@H]1/C(=C(/OC(C)=O)c1ccccc1)CC2 (racemic),solubility,[1],Insoluble
CC(=O)O/C(=C1\CO[C@]2(C)C=CC(=O)C[C@H]12)c1ccccc1 (racemic),Activity,[2],33.9%
same,Activity,[3],61.6%
same,Activity,[4],90.9%
same,Activity,[5],10%
same,IC50,"[6]; Homo sapiens, CCRF-CEM, 48 h",26.4 µM
same,IC50,"[7]; Homo sapiens, DU-145, 48 h",33.7 µM
same,Ratio IC50,[8],15
same,IC50,[9],> 500 µM
same,IC50,[10],14.8 µM
same,Ratio IC50,[11],0.44
same,inhibition,[12],Active
same,inhibition,[13],Active
same,inhibition,[14],Active
same,inhibition,[15],Active
same,inhibition,[16],Active
same,Activity,[17],3480 pg/mL
CC(=O)O/C(=C1\CO[C@]2(C)CCC(=O)C[C@H]12)c1ccccc1 (racemic),Activity,[2],76.1%
same,Activity,[3],94.4%
same,Activity,[4],109%
same,IC50,"[6]; Homo sapiens, CCRF-CEM, 48 h",> 500 µM
same,IC50,"[7]; Homo sapiens, DU-145, 48 h",> 500 µM
same,IC50,[9],> 500 µM
same,IC50,[10],> 500 µM
same,Activity,[18],4900 pg/mL
CC(=O)O/C(C)=C1\CO[C@]2(C)C=C(Br)C(=O)C[C@H]12 (racemic),inhibition,[2],inactive
same,inhibition,[3],inactive
same,inhibition,[4],inactive
CC(=O)O/C(C)=C1\CO[C@]2(C)C=C(Br)[C@H](O)C[C@H]12 (racemic),inhibition,[2],inactive
same,inhibition,[3],inactive
same,inhibition,[4],inactive
CC(=O)O/C(C)=C1\CO[C@]2(C)C=C(C)C(=O)C[C@H]12 (racemic),inhibition,[2],inactive
same,inhibition,[3],inactive
same,inhibition,[4],inactive
CC(=O)O/C(C)=C1\CO[C@]2(C)C=CC(=O)C[C@]12C (racemic),inhibition,[2],inactive
same,inhibition,[3],inactive
same,inhibition,[4],inactive
CC(=O)[C@H]1CO[C@]2(C)C=C(c3ccccc3)[C@H](O)C[C@H]12 (racemic),inhibition,[2],inactive
same,inhibition,[3],inactive
same,inhibition,[4],inactive
CC(=O)O/C(C)=C1\CO[C@]2(c3ccccc3)C=CC(=O)C[C@H]12 (racemic; form 1) [listing 1 of 2 here],Activity,[5],5%
same,IC50,[6]; ccrf-cem,26.4 µM
same,IC50,"[7]; Homo sapiens, DU-145, 48 h",35.9 µM
same,Ratio IC50,[8],15
same,IC50,[9],> 500 µM
same,IC50,[10],98.8 µM
same,Ratio IC50,[11],2.75
CC(=O)O/C(C)=C1\CO[C@]2(c3ccccc3)C=CC(=O)C[C@H]12 (racemic; form 1) [listing 2 of 2 here],Activity,[2],17.3%
same,Activity,[3],36.2%
same,Activity,[4],93.7%
same,inhibition,[12],Active
same,inhibition,[13],Active
same,inhibition,[14],Active
same,inhibition,[15],Active
same,inhibition,[16],Active
same,Activity,[17],2970 pg/mL
CC(=O)O/C(C)=C1\CO[C@]2(c3ccccc3)C=CC(=O)C[C@H]12 (racemic; form 2) [listing 1 of 2 here],IC50,"[6]; Homo sapiens, CCRF-CEM, 48 h",19 µM
same,IC50,[7]; du-145,46 µM
CC(=O)O/C(C)=C1\CO[C@]2(c3ccccc3)C=CC(=O)C[C@H]12 (racemic; form 2) [listing 2 of 2 here],Activity,[3],18%
O=C1C[C@@H]2/C(=C(O)\C=C\c3ccccc3)C(=O)C=C[C@@H]2O1 [CRYPTOCARYONE],IC50,"[7]; Homo sapiens, DU-145, 48 h",2.3 µM
